The values that follow come from article PMC5952261 (ACS Infectious Diseases, 2018).

For experiment [1], the system named is P. aeruginosa ATCC 27853. Kind of experiment: MIC in CAMHB. To be noted: polymyxin susceptible, 10^6 CFU/mL, 18 h, 37 °C, visible growth. Type of experiment: cell-based, Pseudomonas aeruginosa.
The test system of experiment [2] is P. aeruginosa FADDI-PA002. Nature of the experiment: MIC in CAMHB. Type of experiment: cell-based, Pseudomonas aeruginosa. To be noted: polymyxin susceptible, 10^6 CFU/mL, 18 h, 37 °C, visible growth.
Experiment [3] deals with P. aeruginosa FADDI-PA022. Nature of the experiment: MIC in CAMHB. It counts as cell-based, Pseudomonas aeruginosa. To be noted: polymyxin susceptible, 10^6 CFU/mL, 18 h, 37 °C, visible growth.
The test system of experiment [4] is P. aeruginosa FADDI-PA091. Nature of the experiment: MIC in CAMHB. Type of experiment: cell-based, Pseudomonas aeruginosa. To be noted: polymyxin susceptible, 10^6 CFU/mL, 18 h, 37 °C, visible growth.
For experiment [5], the system named is P. aeruginosa FADDI-PA025. Kind of experiment: MIC in CAMHB. Type of experiment: cell-based, Pseudomonas aeruginosa. To be noted: polymyxin susceptible, 10^6 CFU/mL, 18 h, 37 °C, visible growth.
Experiment [6] deals with P. aeruginosa FADDI-PA001. Nature of the experiment: MIC in CAMHB. Type of experiment: cell-based, Pseudomonas aeruginosa. To be noted: polymyxin susceptible, 10^6 CFU/mL, 18 h, 37 °C, visible growth.
The test system of experiment [7] is P. aeruginosa FADDI-PA038. Nature of the experiment: MIC in CAMHB. Type of experiment: cell-based, Pseudomonas aeruginosa. To be noted: polymyxin susceptible, 10^6 CFU/mL, 18 h, 37 °C, visible growth.
The test system of experiment [8] is P. aeruginosa FADDI-PA092. Nature of the experiment: MIC in CAMHB. It counts as cell-based, Pseudomonas aeruginosa. To be noted: polymyxin resistant, 10^6 CFU/mL, 18 h, 37 °C, visible growth.
Experiment [9] has as its system P. aeruginosa FADDI-PA066. Nature of the experiment: MIC in CAMHB. Type of experiment: cell-based, Pseudomonas aeruginosa. To be noted: polymyxin resistant CF isolate, 10^6 CFU/mL, 18 h, 37 °C, visible growth.
For experiment [10], the system named is polymyxin-sensitive P. aeruginosa isolates. Nature of the experiment: MIC in CAMHB, panel summary. It counts as cell-based, Pseudomonas aeruginosa. To be noted: range over the panel of Table 1, CAMHB.
Experiment [11] relates to P. aeruginosa CF isolate FADDI-PA066. Nature of the experiment: Cell viability, planktonic growth in artificial sputum media. To be noted: up to 128 mg/L. It counts as cell-based, Pseudomonas aeruginosa.
In experiment [12] the test system is P. aeruginosa FADDI-PA066. Kind of experiment: Transmission electron microscopy of cells growing in biofilm. Type of experiment: cell-based, Pseudomonas aeruginosa. To be noted: 1× MIC (colistin 128 mg/L; octapeptin A3 16 mg/L), 1 h, 37 °C.
In experiment [13] the test system is P. aeruginosa FADDI-PA020. Kind of experiment: Impact of sputum biomolecules on lipopeptide activity in CAMHB. It counts as cell-based, Pseudomonas aeruginosa. To be noted: lipopeptide 2 mg/L, 3 h, colony counts; for impact of DNA on antibacterial activity: DNA 125 mg/L; for impact of F-actin/DNA on antibacterial activity: F-actin/DNA 125 mg/L. The method in brief:
(§1)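 Mid-log cultures (OD500 0.4–0.6; 37 °C, 180 rpm) were diluted to OD ~0.05 in CAMHB. Test compound at 2 mg/L was coincubated for 3 h in 24-well plates with one biomolecule at 125 mg/L: F-actin/DNA, DNA, mucin, phospholipids, surfactant or LPS. Samples were spiral-plated and incubated overnight at 37 °C, and colonies were counted automatically. Detection limit 10 CFU/mL.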

Experiment [14] relates to P. aeruginosa FADDI-PA021. The description is as above. It counts as cell-based, Pseudomonas aeruginosa. To be noted: lipopeptide 2 mg/L, 3 h, colony counts; for impact of DNA on antibacterial activity: DNA 125 mg/L; for impact of F-actin/DNA on antibacterial activity: F-actin/DNA 125 mg/L. The method in brief: as §1
Experiment [15] deals with P. aeruginosa FADDI-PA066. Described as above. It counts as cell-based, Pseudomonas aeruginosa. To be noted: lipopeptide 2 mg/L, 3 h, colony counts; for impact of F-actin/DNA on antibacterial activity: F-actin/DNA 125 mg/L; for impact of mucin on antibacterial activity: mucin 125 mg/L (50% (w/v)); for impact of phospholipids on antibacterial activity: phospholipids 125 mg/L. The gist of the method:
as §1

The test system of experiment [16] is mucin. To be noted: dialysis; ref Huang et al., 32; cited from earlier work.
Experiment [17] relates to P. aeruginosa FADDI-PA093. Nature of the experiment: MIC in CAMHB. To be noted: polymyxin resistant, 10^6 CFU/mL, 18 h, 37 °C, visible growth. It counts as cell-based, Pseudomonas aeruginosa.
The subject of experiment [18] is P. aeruginosa FADDI-PA065. Kind of experiment: MIC in CAMHB. It counts as cell-based, Pseudomonas aeruginosa. To be noted: polymyxin resistant, 10^6 CFU/mL, 18 h, 37 °C, visible growth.
Experiment [19] deals with P. aeruginosa FADDI-PA070. Nature of the experiment: MIC in CAMHB. Type of experiment: cell-based, Pseudomonas aeruginosa. To be noted: polymyxin resistant, 10^6 CFU/mL, 18 h, 37 °C, visible growth.
The subject of experiment [20] is P. aeruginosa FADDI-PA069. Nature of the experiment: MIC in CAMHB. Type of experiment: cell-based, Pseudomonas aeruginosa. To be noted: polymyxin resistant, 10^6 CFU/mL, 18 h, 37 °C, visible growth.
The test system of experiment [21] is P. aeruginosa FADDI-PA068. Nature of the experiment: MIC in CAMHB. Type of experiment: cell-based, Pseudomonas aeruginosa. To be noted: polymyxin resistant, 10^6 CFU/mL, 18 h, 37 °C, visible growth.
The test system of experiment [22] is P. aeruginosa FADDI-PA062. Nature of the experiment: MIC in CAMHB. It counts as cell-based, Pseudomonas aeruginosa. To be noted: polymyxin resistant, 10^6 CFU/mL, 18 h, 37 °C, visible growth.
Experiment [23] deals with P. aeruginosa FADDI-PA060. Nature of the experiment: MIC in CAMHB. It counts as cell-based, Pseudomonas aeruginosa. To be noted: polymyxin resistant, 10^6 CFU/mL, 18 h, 37 °C, visible growth.

Each structure is given as a SMILES string. Values after ≈ are worked out from the molar mass of the structure shown. Positions of bridges follow the written chain, without caps; N, C: chain ends. Non-standard residues stand in square brackets, D forms with d. Residues, ends and D or L forms follow the SMILES beside them. *: point of attachment. X1 = CC[C@H](C)CCCCC(=O)*; Dab = NCC[C@H](N)C(=O)O

For the molecule `CC[C@H](C)CCCCC(=O)N[C@@H](CCN)C(=O)N[C@H](C(=O)N[C@@H](CCN)C(=O)N[C@H]1CCNC(=O)[C@H]([C@@H](C)O)NC(=O)[C@H](CCN)NC(=O)[C@H](CCN)NC(=O)[C@H](CC(C)C)NC(=O)[C@@H](CC(C)C)NC(=O)[C@H](CCN)NC1=O)[C@@H](C)O` [colistin] (X1-[Dab]T[Dab][Dab][Dab][dL]L[Dab][Dab]T; lactam 4-C (inferred); N-terminus assumed), the minimum inhibitory concentration is recorded as 1 mg/L (≈ 0.855 µM) in experiment [1]; 0.25 mg/L (≈ 0.214 µM) in [2]; 1 mg/L (≈ 0.855 µM) in experiment [3]; 0.5 mg/L (≈ 0.428 µM) in experiment [4]; 2 mg/L (≈ 1.71 µM) in experiment [5]; 0.5 mg/L (≈ 0.428 µM) in [6]. The minimum inhibitory concentration in experiment [7] is given as 1 mg/L (≈ 0.855 µM); in [8], 16 mg/L (≈ 13.7 µM); in [9], over 128 mg/L. Further, the “MICs against the polymyxin-sensitive isolates” value in experiment [10] lay in the range of 0.25 to 4 mg/L. Further, the “activity (reduction of cell viability), in words” value in [11] is “inactive even at 128 mg/L”. For the same molecule, the “effect on bacterial outer membrane (TEM)” value in experiment [12] is reported as “blebbing effect with vesicular protrusions from the outer membrane”. Besides, the “impact of DNA on antibacterial activity” value in experiment [13] and in experiment [14] was “marginally impacted” in each case. Besides, the “impact of F-actin/DNA on antibacterial activity” value in experiment [13] is “only marginally affected”; in experiment [14], “inhibited”; in experiment [15], “no impact”. Also, the “impact of mucin on antibacterial activity” value in [15] is “not noticeable”. The “impact of phospholipids on antibacterial activity” value in experiment [15] is reported as “not discernible”. Moreover, the binding to mucin entry in experiment [16] was “avidly bind”.
As for `CC[C@H](C)CCCCC(=O)N[C@@H](CCN)C(=O)N[C@H](C(=O)N[C@@H](CCN)C(=O)N[C@H]1CCNC(=O)[C@H]([C@@H](C)O)NC(=O)[C@H](CCN)NC(=O)[C@H](CCN)NC(=O)[C@H](CC(C)C)NC(=O)[C@@H](Cc2ccccc2)NC(=O)[C@H](CCN)NC1=O)[C@@H](C)O` [polymyxin B] (X1-[Dab]T[Dab][Dab][Dab][dF]L[Dab][Dab]T; lactam 4-C (inferred); N-terminus assumed), the minimum inhibitory concentration in [1] came out at 0.5 mg/L (≈ 0.415 µM); in experiment [2], 0.5 mg/L (≈ 0.415 µM); in [3], 1 mg/L (≈ 0.831 µM); in [4], 1 mg/L (≈ 0.831 µM); in experiment [5] it was 2 mg/L (≈ 1.66 µM); in experiment [6], 0.5 mg/L (≈ 0.415 µM). Besides, the minimum inhibitory concentration is recorded as 1 mg/L (≈ 0.831 µM) in experiment [7]; 32 mg/L (≈ 26.6 µM) in experiment [17]; 32 mg/L (≈ 26.6 µM) in experiment [9]; over 32 mg/L in experiment [18]; over 32 mg/L in [19]; over 32 mg/L in [20]. Besides, the minimum inhibitory concentration is given as over 32 mg/L in experiment [21], over 32 mg/L in experiment [22] and over 128 mg/L in [23]. For the same molecule, the “MICs against the polymyxin-sensitive isolates” value in [10] fell in the range of 0.25 to 4 mg/L. In addition, the “activity (reduction of cell viability), in words” value in experiment [11] was “inactive even at 128 mg/L”. Moreover, the “impact of DNA on antibacterial activity” value in experiment [13] and in experiment [14] was “marginally impacted” each time. The “impact of F-actin/DNA on antibacterial activity” value in experiment [13] is “only marginally affected”; in experiment [14] it was “inhibited”; in experiment [15] it was “marginally inhibited”. In addition, in experiment [15], the “impact of mucin on antibacterial activity” value is on record as “not noticeable”. Further, the “impact of phospholipids on antibacterial activity” value in experiment [15] was “not discernible”. Also, in experiment [16], the binding to mucin entry is reported as “avidly bind”.
